“Also recorded” adds a separate entry of the source.
Key:
[1] = test system: Hsp70-CHIP interaction (myc-LgBiT-IEEVD / SmBiT-CHIP-FLAG); format: cell-based; details: for effect on NanoBiT luminescence, single dose: 5 μM, 6 hours, mean ± SD (n=3)
Method in brief: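 Stable reporter cells induced overnight with dox 100 μg/mL in 96-well plates. Peptides (DMSO-dissolved) given at 10 µM for 1 h; small-molecule inhibitors given at 5 µM for 6 h. Live-cell substrate added in Opti-Mem, 5 min dark at room temperature, then read at 500 ms integration. Uninduced background subtracted; normalized to DMSO control as percent; mean ± SD, n=3.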

[2] = test system: CHIP TPR domain; details: cited from earlier work
[3] = test system: Hsp70; test: Western blot of lysate protein levels: Hsp70; format: cell-based; details: compared to vehicle; western blot of treated NanoBiT cells
Method in brief: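 Reporter cells dox-induced overnight, then given test compound for 6 h. Inputs denatured 5 min at 95 °C. Blots blocked 1 h, primary antibody 1:1000 overnight at 4 °C, secondary 1:10000 for 1 h.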

[4] = test system: NanoBiT reporter components (myc-LgBiT-IEEVD, SmBiT-CHIP-FLAG); test: Western blot of lysate protein levels: NanoBiT reporter components; format: cell-based; details: anti-myc or anti-FLAG
[5] = test system: dox-inducible NanoBiT reporter in NanoBiT cells; test: NanoBiT luminescence assay of dox-dependence and signal stability; format: cell-based; details: dox 100 μg/mL, 24 hours
Method in brief: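 HEK293 Flp-In T-REx cells electroporated with a bicistronic myc-LgBiT-IEEVD/SmBiT-CHIP-FLAG vector plus pOG44, selected with 100 µg/mL hygromycin, and cloned. Cells cultured in 96-well plates ±dox 100 μg/mL for 24 h. Live-cell furimazine substrate added in Opti-Mem, 5 min dark at room temperature, then read at 500 ms integration. Uninduced-cell background subtracted; mean ± SD, n=3.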

For Ac-LWWPD, the “efficacy in the NanoBiT assay” value ([1]; discussion statement, peptide without CPP) is given as “no efficacy” and the “affinity for CHIP in vitro” value ([2]; in vitro, see Figure 1 (FP, adapted from ref 21)) is given as “sub-micromolar affinity”.

In the case of LWWPD, the “binding to CHIP's purified TPR domain relative to IEEVD” value ([2]; FP, peptide in vitro, fold better than IEEVD) is listed as “at least 10 fold”.

For R9-LWWPD, the “reduction of NanoBiT luminescence” value ([1]; 10 μM peptide, 1 hour, normalized to DMSO control, n=3) was “approximately 40%” and the “effect on NanoBiT luminescence, peptides, single dose” value ([1]; 10 μM, 1 hour, percent of DMSO control, n=3) was “cell active inhibitor”.

In the case of CO[C@H]1/C=C\C=C(/C)C(=O)NC2=CC(=O)C(NCCN(C)C)=C(C[C@@H](C)C[C@H](OC)[C@H](O)[C@@H](C)/C=C(\C)[C@@H]1OC(N)=O)C2=O [17-DMAG, 17-dimethylaminoethylamino-17-demethoxygeldanamycin], the “total abundance of Hsp70 in the lysate” value [3] is reported as “increased the total abundance of Hsp70 in the lysate; also recorded: induces Hsp70 levels” and the “effect on NanoBiT luminescence, single dose” value ([1]; percent of DMSO control) is reported as “reduced the luminescence”.

With CCn1c(=O)/c(=C2\Sc3cc(Cl)ccc3N2C)s/c1=C\c1scc[n+]1Cc1ccccc1.[Cl-] [JG-98] the “effect on NanoBiT luminescence, single dose” value ([1]; percent of DMSO control) was “reduced luminescence” and the “stability/expression of NanoBiT reporter components” value [4] was “partially destabilized both components of the NanoBiT reporter”.

With C[C@H]1c2cccc(O)c2C(=O)C2=C(O)[C@]3(O)C(=O)C(C(N)=O)=C(O)[C@@H](N(C)C)[C@@H]3[C@@H](O)[C@@H]21 [dox, doxycycline] the luminescence with dox ([5]; mean ± SD (n=3)) was 47300 ± 1270 RLU, the “fold increase of luminescence compared to control without dox” value ([5]; n=3) was 31 fold and the “stability/expression of NanoBiT reporter components” value [4] was “both reporter components were expressed in response to dox, with little background”.

In the case of CCn1c(=O)/c(=C2\SCCN2C)s/c1=C\c1scc[n+]1Cc1ccccc1.[Cl-] [JG-258], the “effect on NanoBiT luminescence, single dose” value ([1]; percent of DMSO control) is reported as “but not an inactive control, JG-258, reduced luminescence”.

Source: paper PMC8054679 (Analytical biochemistry, 2020)
